# Data as given in ChEMBL document CHEMBL4425131, “Convergent Synthesis of Novel Muramyl Dipeptide Analogues: Inhibition of Porphyromonas gingivalis-Induced Pro-inflammatory Effects by High Doses of Muramyl Dipeptide” (J Med Chem, 2016).
# Calls of active or inactive are those of the source. The rule behind the calls is not given here.
# How the values were obtained:
# Peritoneal macrophage [1] = experiment: Effect on Porphyromonas gingivalis-induced TNFalpha expression in wild type mouse primary peritoneal macrophages at 10 ug/ml after 3 hrs by ELISA relative to control; format: functional
# Summary of the method: (§1)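 Primary peritoneal macrophages from C57BL/6 mice cultured in RPMI 1640 with 10% FBS. Cells left untreated, given 10, 100 or 1,000 µg/ml MDP alone, given P. gingivalis alone, or co-treated with P. gingivalis plus 10, 100 or 1,000 µg/ml MDP for 3 h. TNF-α in conditioned medium measured by ELISA; mean ± S.E.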
# Peritoneal macrophage [2] = experiment: Effect on Porphyromonas gingivalis-induced TNFalpha expression in wild type mouse primary peritoneal macrophages at 100 ug/ml after 3 hrs by ELISA relative to control; format: functional; summary of the method: as §1
# Peritoneal macrophage [3] = experiment: Effect on Porphyromonas gingivalis-induced TNFalpha expression in wild type mouse primary peritoneal macrophages at 1 mg/ml after 3 hrs by ELISA relative to control; format: functional; summary of the method: as §1
# RAW264.7 [4] = experiment: Effect on Porphyromonas gingivalis-induced NOD2 mRNA level in wild type mouse RAW264.7 cells at 10 ug/ml after 3 hrs by RT-PCR analysis relative to control; format: functional
# Summary of the method: (§2)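 Macrophages left untreated (negative control), given P. gingivalis alone (positive control), or co-treated with P. gingivalis plus low (10 µg/ml) or high (100 µg/ml) MDP for 3 h. Total mRNA analysed by real-time RT-PCR for NOD2, RIP2 or A20, normalized to GAPDH. NOD2/RIP2 expressed relative to P. gingivalis alone (100%); A20 relative to the low-dose treatment (100%). Triplicates, mean ± SEM.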
# [5] = Cytotoxicity against wild type mouse RAW264.7 cells assessed as survival rate at 10 ug/ml measured for 24 hrs by trypan blue assay relative to control; format: cell-based; conditions: wild type RAW264.7 cells, read-out: Survival
# Summary of the method: (§3)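 WT mouse macrophages in RPMI 1640 with 10% FBS (37 °C, 5% CO2) were exposed to MDP for 0, 2, 4, 8, 12, 16, 18 or 24 h, then harvested with trypsin. Viability was counted by Trypan blue exclusion and expressed relative to 0 µg/ml MDP at 24 h (set as 100%). Done in triplicate; mean ± S.E.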
# [6] = Cytotoxicity against wild type mouse RAW264.7 cells assessed as survival rate at 100 ug/ml measured for 24 hrs by trypan blue assay relative to control; format: cell-based; conditions: wild type RAW264.7 cells, read-out: Survival; summary of the method: as §3
# [7] = Cytotoxicity against wild type mouse RAW264.7 cells assessed as survival rate at 1 mg/ml measured for 24 hrs by trypan blue assay relative to control; format: cell-based; conditions: wild type RAW264.7 cells, read-out: Survival; summary of the method: as §3
# RAW264.7 [8] = experiment: Effect on Porphyromonas gingivalis-induced NOD2 mRNA level in wild type mouse RAW264.7 cells at 100 ug/ml after 3 hrs by RT-PCR analysis relative to control; format: functional; summary of the method: as §2
# RAW264.7 [9] = experiment: Effect on Porphyromonas gingivalis-induced RIP2 mRNA level in wild type mouse RAW264.7 cells at 10 ug/ml after 3 hrs by RT-PCR analysis relative to control; format: functional; summary of the method: as §2
# RAW264.7 [10] = experiment: Effect on Porphyromonas gingivalis-induced RIP2 mRNA level in wild type mouse RAW264.7 cells at 100 ug/ml after 3 hrs by RT-PCR analysis relative to control; format: functional; summary of the method: as §2
# RAW264.7 [11] = experiment: Effect on A20 mRNA level in wild type mouse RAW264.7 cells at 10 ug/ml after 3 hrs by RT-PCR analysis relative to control; format: functional; summary of the method: as §2
# RAW264.7 [12] = experiment: Effect on A20 mRNA level in wild type mouse RAW264.7 cells at 100 ug/ml after 3 hrs by RT-PCR analysis relative to control; format: functional; summary of the method: as §2
# RAW264.7 [13] = experiment: Effect on AP1 protein level in wild type mouse RAW264.7 cells at 10 ug/ml after 3 hrs by Western blot analysis relative to SC peptide; format: functional
# Summary of the method: (§4)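 Macrophages left untreated, given a scrambled (SC) peptide as negative control, or treated with low (10 µg/ml) or high (100 µg/ml) MDP for 3 h. Whole-cell and nuclear protein fractions prepared with Hepes pH 7.9 buffers and probed by Western blot for A20, AP1, MyD88 or NFκB. Triplicate assays.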
# RAW264.7 [14] = experiment: Effect on A20 protein level in wild type mouse RAW264.7 cells at 10 ug/ml after 3 hrs by Western blot analysis relative to SC peptide; format: functional; summary of the method: as §4
# RAW264.7 [15] = experiment: Effect on MyD88 protein level in wild type mouse RAW264.7 cells at 10 ug/ml after 3 hrs by Western blot analysis relative to SC peptide; format: functional; summary of the method: as §4
# RAW264.7 [16] = experiment: Effect on NFkappaB protein level in wild type mouse RAW264.7 cells at 10 ug/ml after 3 hrs by Western blot analysis relative to SC peptide; format: functional; summary of the method: as §4
# RAW264.7 [17] = experiment: Upregulation of Porphyromonas gingivalis-induced p21 protein level in wild type mouse RAW264.7 cells at 10 to 1000 ug/ml after 3 hrs by Western blot analysis; format: functional, cell-based
# Summary of the method: (§5)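 Macrophages treated with MDP at 0, 10, 100 or 1,000 µg/ml, alone or together with P. gingivalis, for 3 h. Total protein probed by Western blot for p21 or p53, with actin as loading control. Triplicate assays.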
# RAW264.7 [18] = experiment: Upregulation of Porphyromonas gingivalis-induced p53 protein level in wild type mouse RAW264.7 cells at 10 to 1000 ug/ml after 3 hrs by Western blot analysis; format: functional, cell-based; summary of the method: as §5
# RAW264.7 [19] = experiment: Effect on AP1 protein level in wild type mouse RAW264.7 cells at 100 ug/ml after 3 hrs by Western blot analysis relative to SC peptide; format: functional; summary of the method: as §4
# RAW264.7 [20] = experiment: Effect on A20 protein level in wild type mouse RAW264.7 cells at 100 ug/ml after 3 hrs by Western blot analysis relative to SC peptide; format: functional; summary of the method: as §4
# RAW264.7 [21] = experiment: Effect on MyD88 protein level in wild type mouse RAW264.7 cells at 100 ug/ml after 3 hrs by Western blot analysis relative to SC peptide; format: functional; summary of the method: as §4
# RAW264.7 [22] = experiment: Effect on NFkappaB protein level in wild type mouse RAW264.7 cells at 100 ug/ml after 3 hrs by Western blot analysis relative to SC peptide; format: functional; summary of the method: as §4
# RAW264.7 [23] = experiment: Upregulation of A20 mRNA level in wild type mouse RAW264.7 cells at 100 ug/ml after 3 hrs by RT-PCR analysis relative to control; format: functional; summary of the method: as §2
# RAW264.7 [24] = experiment: Upregulation of A20 promoter DNA level in wild type mouse RAW264.7 cells at 10 ug/ml after 3 hrs by ChIP assay; format: functional, cell-based
# Summary of the method: (§6)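 RAW264.7 cells treated with low (10 µg/ml) or high (100 µg/ml) MDP for 3 h, or transfected overnight with 1 µg AP1 cDNA as comparator. 10 µg nuclear extract from cross-linked cells immunoprecipitated with 1 µg anti-AP1 antibody or normal mouse IgG at 4 °C for 4 h; A20 promoter and GAPDH fragments amplified by PCR from input and IPs. Triplicates.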
# RAW264.7 [25] = experiment: Upregulation of A20 promoter DNA level in wild type mouse RAW264.7 cells at 100 ug/ml after 3 hrs by ChIP assay; format: functional, cell-based; summary of the method: as §6
# RAW264.7 [26] = experiment: Downregulation of Porphyromonas gingivalis-induced TNF-alpha protein expression in wild type mouse RAW264.7 cells at 10 to 200 ug/ml after 3 hrs by ELISA; format: functional, cell-based
# Summary of the method: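 Macrophages left untreated, given P. gingivalis alone or test agent alone as controls, or co-treated with P. gingivalis plus 10, 100 or 200 µg/ml for 3 h. TNF-α in culture supernatant measured by ELISA kit; mean ± S.E.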
# RAW264.7 [27] = experiment: Upregulation of AP1 protein expression in wild type mouse RAW264.7 cells after 3 hrs by Western blot analysis; format: functional, cell-based; summary of the method: as §4
# RAW264.7 [28] = experiment: Upregulation of A20 protein expression in wild type mouse RAW264.7 cells after 3 hrs by Western blot analysis; format: functional, cell-based; summary of the method: as §4
# Mus musculus [29] = experiment: Antiinflammatory activity in wild type C57BL/6 mouse assessed as reduction of Porphyromonas gingivalis-induced septic shock at 8 mg/kg, ip; format: functional, organism-based
# [30] = Toxicity in Porphyromonas gingivalis-induced wild type C57BL/6 mouse septic shock model assessed as mortality at 2 mg/kg, ip; format: organism-based; conditions: in vivo
# Summary of the method: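 Mice were 8–10-week-old WT C57BL/6, kept specific pathogen-free. They received a single i.p. co-injection of P. gingivalis (1 × 10^8/kg) plus MDP at 2 mg/kg (50 µg/mouse). Controls were DMSO alone or P. gingivalis alone. Animals were watched continuously for endotoxic response for 2 h after injection; n = 3 per group.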
# RAW264.7 [31] = experiment: Downregulation of Porphyromonas gingivalis-induced RIP2 mRNA expression in wild type mouse RAW264.7 cells at 100 ug/ml after 3 hrs by RT-PCR analysis; format: functional, cell-based
# Summary of the method: (§7)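 Macrophages in RPMI 1640 with 10% FBS, 37 °C, 5% CO2, left untreated, given P. gingivalis alone or test agent alone as controls, or co-treated with P. gingivalis plus 10, 100 or 200 µg/ml for 3 h. Total RNA analysed by real-time RT-PCR (SYBR Green) for NFkB, RIP2 or NOD2, normalized to GAPDH; mean ± S.E.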
# RAW264.7 [32] = experiment: Downregulation of Porphyromonas gingivalis-induced NOD2 mRNA expression in wild type mouse RAW264.7 cells at 100 ug/ml after 3 hrs by RT-PCR analysis; format: functional, cell-based; summary of the method: as §7
# RAW264.7 [33] = experiment: Downregulation of Porphyromonas gingivalis-induced NFkappaB mRNA expression in wild type mouse RAW264.7 cells at 100 ug/ml after 3 hrs by RT-PCR analysis; format: functional, cell-based; summary of the method: as §7
# Mus musculus [34] = experiment: Antiinflammatory activity in wild type C57BL/6 mouse assessed as reduction of Porphyromonas gingivalis-induced septic shock at 2 to 8 mg/kg, ip; format: functional, organism-based
compound,measurement,setting,value
CC(=O)N[C@H]1C(O)O[C@H](CO)[C@@H](O)[C@@H]1O[C@H](C)C(=O)N[C@@H](C)C(=O)N[C@H](CCC(=O)O)C(N)=O (some centres not stated) [MURAMYL DIPEPTIDE],Activity,Peritoneal macrophage [1],129%
same,Activity,Peritoneal macrophage [2],84%
same,Activity,Peritoneal macrophage [3],62%
same,Activity,RAW264.7 [4],136%
same,"viability at 24 h, 10 ug/ml",[5],92%
same,"viability at 24 h, 100 ug/ml",[6],89%
same,"viability at 24 h, 1 mg/ml",[7],88%
same,Activity,RAW264.7 [8],95%
same,Activity,RAW264.7 [9],103%
same,Activity,RAW264.7 [10],104%
same,Activity,RAW264.7 [11],117%
same,Activity,RAW264.7 [12],565%
same,Activity,RAW264.7 [13],135%
same,Activity,RAW264.7 [14],106%
same,Activity,RAW264.7 [15],274%
same,Activity,RAW264.7 [16],388%
same,Activity,RAW264.7 [17],inactive
same,Activity,RAW264.7 [18],inactive
same,Activity,RAW264.7 [19],282%
same,Activity,RAW264.7 [20],236%
same,Activity,RAW264.7 [21],144%
same,Activity,RAW264.7 [22],142%
same,fold change (FC),RAW264.7 [23],5.6
same,Activity,RAW264.7 [24],inactive
same,Activity,RAW264.7 [25],Active
same,Activity,RAW264.7 [26],Active
same,Activity,RAW264.7 [27],Active
same,Activity,RAW264.7 [28],Active
same,Activity,Mus musculus [29],Active
same,Activity,[30],Toxic
CC(=O)N[C@H]1[C@@H](OCc2ccccc2)O[C@@H]2COC(C)(C)O[C@H]2[C@@H]1O[C@H](C)C(=O)N[C@@H](C)C(=O)N[C@H](CCC(=O)OCc1ccccc1)C(N)=O,Activity,RAW264.7 [26],Active
same,Activity,RAW264.7 [27],Active
same,Activity,RAW264.7 [28],Active
same,Activity,RAW264.7 [31],Active
same,Activity,RAW264.7 [32],Active
same,Activity,RAW264.7 [33],Active
same,Activity,Mus musculus [34],Active
